From ChEMBL document CHEMBL1125649, “Synthesis and antitumor activity of structural analogues of the epipodophyllotoxins” (J Med Chem, 1991)
In brackets after ≈: the same amount, converted by molar mass.

Columns and labels:
Type in all cases: functional, cell-based
HT-29 = test: Growth inhibition of HT-29 (human colon adenocarcinoma) cell line.
Outline: (§1)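 Cells from ATCC, grown in RPMI 1640 with 10% fetal calf serum. Compounds dissolved in DMSO, diluted in Earle's balanced salt solution then medium, 2-fold serial dilutions, each in triplicate versus triplicate drug-free controls. 2.5 × 10^3 cells per well, 72 h at 37 °C, 5% CO2. MTT added for 90 min, DMSO solubilization, absorbance at 570 nm. IC50 = 50% absorbance reduction versus control, by linear regression of dose-response curves.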

P388 = test: Growth inhibition of P388-D1 (murine leukemia) cell line.; details: Mus musculus; outline: as §1
A549 = test: Growth inhibition of A549 (human lung carcinoma) cell line.; outline: as §1

SMILES | IC50 (HT-29) [µg/mL] | IC50 (P388) [µg/mL] | IC50 (A549) [µg/mL]
COc1cc([C@@H]2c3cc4c(cc3[C@@H](O)[C@@]23CCOC3=O)OCO4)cc(OC)c1O | > 50 | 16.8 (≈ 42 µM) | 48.2 (≈ 120 µM)
COc1cc([C@@H]2c3cc4c(cc3[C@@H](O[C@@H]3O[C@@H]5CO[C@@H](C)O[C@H]5[C@H](O)[C@H]3O)[C@H]3COC(=O)[C@H]23)OCO4)cc(OC)c1O [ETOPOSIDE] | 1.7 (≈ 2.89 µM) | 0.063 (≈ 0.107 µM) | 1.03 (≈ 1.75 µM)
COc1cc([C@@H]2c3cc4c(cc3[C@H](O)[C@@]23CCOC3=O)OCO4)cc(OC)c1O | > 50 | > 50 | > 50
COc1cc([C@@H]2c3cc4c(cc3[C@]3(CO)COC(=O)[C@H]23)OCO4)cc(OC)c1OC | 1.2 (≈ 2.9 µM) | 0.59 (≈ 1.42 µM) | 1.2 (≈ 2.9 µM)
COc1cccc2c1C(=O)c1c(O)c3c(c(O)c1C2=O)C[C@@](O)(C(=O)CO)C[C@@H]3O[C@H]1C[C@H](N)[C@H](O)[C@H](C)O1 [DOXORUBICIN] | 0.11 (≈ 0.202 µM) | 0.017 (≈ 0.0313 µM) | 0.053 (≈ 0.0975 µM)
COc1cc([C@H]2C[C@@H](OC)c3cc4c(cc32)OCO4)cc(OC)c1O | 3.2 (≈ 9.29 µM) | 0.57 (≈ 1.66 µM) | 1.1 (≈ 3.19 µM)
COc1cc([C@@H]2c3cc4c(cc3[C@H](O)[C@@]23CCOC3=O)OCO4)cc(OC)c1OC | 5.3 (≈ 12.8 µM) | 2.5 (≈ 6.03 µM) | 5.1 (≈ 12.3 µM)
COC(=O)[C@@]12CCO[C@@H]1c1cc3c(cc1[C@H]2c1cc(OC)c(O)c(OC)c1)OCO3 | > 50 | 43 (≈ 104 µM) | > 50
COc1cc([C@H]2C[C@H](O)c3cc4c(cc32)OCO4)cc(OC)c1O | 12 (≈ 36.3 µM) | 4.2 (≈ 12.7 µM) | 9.9 (≈ 30 µM)
COC(=O)[C@@]12CCO[C@@H]1c1cc3c(cc1[C@H]2c1cc(OC)c(OC)c(OC)c1)OCO3 | 17.4 (≈ 40.6 µM) | 5.7 (≈ 13.3 µM) | 11.9 (≈ 27.8 µM)
COc1cc([C@@H]2c3cc4c(cc3[C@H](O)[C@H]3COC(=O)[C@H]23)OCO4)cc(OC)c1OC [PODOFILOX] | 0.0043 (≈ 0.0104 µM) | 0.0013 (≈ 0.00314 µM) | 0.0043 (≈ 0.0104 µM)

More lines, now with the values ahead:

IC50 (HT-29) [µg/mL] | IC50 (P388) [µg/mL] | IC50 (A549) [µg/mL] | SMILES
28.8 (≈ 74.5 µM) | 7.1 (≈ 18.4 µM) | 31.3 (≈ 81 µM) | COc1cc([C@H]2C[C@H](OC(C)(C)C)c3cc4c(cc32)OCO4)cc(OC)c1O
12.2 (≈ 30.5 µM) | 8 (≈ 20 µM) | 12.5 (≈ 31.2 µM) | COc1cc([C@@H]2c3cc4c(cc3[C@]3(CO)COC(=O)[C@H]23)OCO4)cc(OC)c1O
2.9 (≈ 8.47 µM) | 1.1 (≈ 3.21 µM) | 2.9 (≈ 8.47 µM) | COc1cc(C2CC(=O)c3cc4c(cc32)OCO4)cc(OC)c1OC (stereo not given)
41.5 (≈ 121 µM) | 8.1 (≈ 23.5 µM) | 46.9 (≈ 136 µM) | COc1cc([C@H]2C[C@H](OC)c3cc4c(cc32)OCO4)cc(OC)c1O
19.2 (≈ 58.5 µM) | 1.7 (≈ 5.18 µM) | 19.4 (≈ 59.1 µM) | COc1cc(C2CC(=O)c3cc4c(cc32)OCO4)cc(OC)c1O (stereo not given)
8.6 (≈ 20.8 µM) | 6.6 (≈ 16 µM) | 9.7 (≈ 23.5 µM) | COc1cc([C@H]2C[C@H](OC3CCCCC3)c3cc4c(cc32)OCO4)cc(OC)c1O
10.3 (≈ 25 µM) | 7.9 (≈ 19.2 µM) | 12 (≈ 29.1 µM) | COc1cc([C@H]2C[C@@H](OC3CCCCC3)c3cc4c(cc32)OCO4)cc(OC)c1O
0.032 (≈ 0.0929 µM) | 0.014 (≈ 0.0407 µM) | 0.038 (≈ 0.11 µM) | COc1cc([C@H]2C[C@@H](O)c3cc4c(cc32)OCO4)cc(OC)c1OC
2.1 (≈ 6.36 µM) | 0.53 (≈ 1.6 µM) | 0.76 (≈ 2.3 µM) | COc1cc([C@H]2C[C@@H](O)c3cc4c(cc32)OCO4)cc(OC)c1O
